The values that follow come from ChEMBL document CHEMBL1137643, “In vitro and in vivo activities of novel fluoroquinolones alone and in combination with clarithromycin against clinically isolated Mycobacterium avium complex strains in Japan” (2007).

Each structure is given as a SMILES string. Converted amounts (≈) assume the structure as drawn.

What all share (assay type): functional
In test [1] the test system is Mycobacterium avium complex sp. The test can be described thus: Antimycobacterial activity against Mycobacterium avium complex N016 infected C57BL/6J mouse assessed as liver bacterial count at 100 mg/kg/day dosed through gavage route administered for 28 days post bacterial challenge measured 2 days after last dose. The method in brief: (§1)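 Mice given 1.0 × 10^7 to 3.0 × 10^7 CFU in 100 μl via tail vein; daily gavage dosing began day 21 for 28 days; distilled-water controls. Sacrifice 48 h after last dose. Organ portions homogenized in 1 ml saline, diluted in 7H9, plated on 7H10; log10 CFU/organ, mean ± SEM, 5 mice/group. Experiment run twice; ANOVA with Fisher's PLSD.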

Test [2] has the same test system. The test can be described thus: Antimycobacterial activity against Mycobacterium avium complex N018 after 14 days by broth microdilution method. The following applies: N018, 336 h. Put shortly:
(§2)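 Broth microdilution in Middlebrook 7H9 (OADC, Tween 80, glycerol); twofold dilutions giving final 0.125–128 μg/ml; inoculum 1.0 × 10^5 CFU/well; 14 days at 37°C. MIC = lowest concentration completely inhibiting growth. Triplicate tests. Inocula from 7H10 agar colonies (21 days) subcultured in 7H9 for 7 days at 37°C, stored at −80°C.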
(In general: Broth dilution looks for growth in wells or tubes with falling amounts of substance.)

Test [3] relates to Mycobacterium intracellulare. The test can be described thus: Antimycobacterial activity against Mycobacterium intracellular JATA52-01 after 14 days by broth microdilution method. The following applies: JATA52-01, 336 h. The method in brief:
as §2

The test system of test [4] is Mycobacterium avium complex sp. Put plainly: Antimycobacterial activity against Mycobacterium avium complex N018 infected C57BL/6J mouse assessed as spleen bacterial count at 100 mg/kg/day dosed through gavage route administered for 28 days post bacterial challenge measured 2 days after last dose. Put shortly: as §1
In test [5] the test system is Mycobacterium avium. The test can be described thus: Antimycobacterial activity against Mycobacterium avium JATA51-01 infected C57BL/6J mouse assessed as spleen bacterial count at 100 mg/kg/day dosed through gavage route administered for 28 days post bacterial challenge measured 2 days after last dose. The method in brief: (§3)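 Mice infected via tail vein with 1.0 × 10^7 to 3.0 × 10^7 CFU in 100 μl saline; daily oral gavage started day 21, for 28 days; distilled-water controls; sacrificed 48 h after last dose; lungs, liver, spleen homogenized in saline, serially diluted in 7H9, plated on 7H10 agar; log10 CFU/organ, mean ± SEM, 5 mice/group; ANOVA with Fisher's PLSD; experiment done twice.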

Test [6] deals with Mycobacterium avium. The test can be described thus: Antimycobacterial activity against Mycobacterium avium JATA51-01 infected C57BL/6J mouse assessed as liver bacterial count at 100 mg/kg/day dosed through gavage route administered for 28 days post bacterial challenge measured 2 days after last dose. The method in brief:
as §3

Test [7] has as its system Mycobacterium avium complex sp. The test can be described thus: Antimycobacterial activity against Mycobacterium avium complex N018 infected C57BL/6J mouse assessed as liver bacterial count at 100 mg/kg/day dosed through gavage route administered for 28 days post bacterial challenge measured 2 days after last dose. The method in brief:
as §1

For test [8] the test system is unchanged. Put plainly: Antimycobacterial activity against Mycobacterium avium complex N016 after 14 days by broth microdilution method. The settings on record: N016, 336 h. The method in brief:
as §2

Test [9] has the same test system. The test can be described thus: Antimycobacterial activity against Mycobacterium avium complex after 14 days by broth microdilution method. The following applies: 336 h. Put shortly: as §2
Test [10] deals with Mycobacterium intracellulare. Put plainly: Antimycobacterial activity against Mycobacterium intracellular JATA52-01 infected C57BL/6J mouse assessed as lung bacterial count at 100 mg/kg/day dosed through gavage route administered for 28 days post bacterial challenge measured 2 days after last dose. The method in brief:
as §1

Test [11] relates to Mycobacterium avium complex sp. Put plainly: Antimycobacterial activity against Mycobacterium avium complex N084 infected C57BL/6J mouse assessed as spleen bacterial count at 100 mg/kg/day dosed through gavage route administered for 28 days post bacterial challenge measured 2 days after last dose. The method in brief: as §1
The subject of test [12] is Mycobacterium intracellulare. The test can be described thus: Antimycobacterial activity against Mycobacterium intracellular JATA52-01 infected C57BL/6J mouse assessed as spleen bacterial count at 100 mg/kg/day dosed through gavage route administered for 28 days post bacterial challenge measured 2 days after last dose. The method in brief:
as §1

For test [13], the system named is Mycobacterium avium complex sp. Put plainly: Antimycobacterial activity against Mycobacterium avium complex N016 infected C57BL/6J mouse assessed as spleen bacterial count at 100 mg/kg/day dosed through gavage route administered for 28 days post bacterial challenge measured 2 days after last dose. Put shortly:
as §1

The test system is the same in test [14]. The test can be described thus: Antimycobacterial activity against Mycobacterium avium complex N084 infected C57BL/6J mouse assessed as liver bacterial count at 100 mg/kg/day dosed through gavage route administered for 28 days post bacterial challenge measured 2 days after last dose. The method in brief: as §1
Test [15] deals with Mycobacterium intracellulare. The test can be described thus: Antimycobacterial activity against Mycobacterium intracellular JATA52-01 infected C57BL/6J mouse assessed as liver bacterial count at 100 mg/kg/day dosed through gavage route administered for 28 days post bacterial challenge measured 2 days after last dose. The method in brief: as §1
The subject of test [16] is Mycobacterium avium complex sp. The test can be described thus: Antimycobacterial activity against Mycobacterium avium complex N084 infected C57BL/6J mouse assessed as lung bacterial count at 100 mg/kg/day dosed through gavage route administered for 28 days post bacterial challenge measured 2 days after last dose. The method in brief:
as §1

In test [17] the test system is Mycobacterium avium. The test can be described thus: Antimycobacterial activity against Mycobacterium avium JATA51-01 infected C57BL/6J mouse assessed as lung bacterial count at 100 mg/kg/day dosed through gavage route administered for 28 days post bacterial challenge measured 2 days after last dose. The method in brief: as §3
Test [18] has as its system Mycobacterium avium complex sp. Put plainly: Antimycobacterial activity against Mycobacterium avium complex N018 infected C57BL/6J mouse assessed as lung bacterial count at 100 mg/kg/day dosed through gavage route administered for 28 days post bacterial challenge measured 2 days after last dose. Put shortly: as §1
Test [19] has the same test system. The test can be described thus: Antimycobacterial activity against Mycobacterium avium complex N084 after 14 days by broth microdilution method. The following applies: N084, 336 h. Put shortly:
as §2

Test [20] shares this test system. The test can be described thus: Antimycobacterial activity against Mycobacterium avium complex N016 infected C57BL/6J mouse assessed as lung bacterial count at 100 mg/kg/day dosed through gavage route administered for 28 days post bacterial challenge measured 2 days after last dose. The method in brief:
as §1

Test [21] deals with Mycobacterium intracellulare. The test can be described thus: Antimycobacterial activity against Mycobacterium intracellular JATA52-01 infected C57BL/6J mouse assessed as liver bacterial count at 200 mg/kg/day dosed through gavage route administered for 28 days post bacterial challenge measured 2 days after last dose. The method in brief: as §1
Test [22] relates to Mycobacterium avium. The test can be described thus: Antimycobacterial activity against Mycobacterium avium JATA51-01 infected C57BL/6J mouse assessed as lung bacterial count at 200 mg/kg/day dosed through gavage route administered for 28 days post bacterial challenge measured 2 days after last dose. The method in brief: as §3
Test [23] concerns Mycobacterium avium complex sp. The test can be described thus: Antimycobacterial activity against Mycobacterium avium complex N016 infected C57BL/6J mouse assessed as spleen bacterial count at 200 mg/kg/day dosed through gavage route administered for 28 days post bacterial challenge measured 2 days after last dose. Put shortly: as §1
Test [24] concerns Mycobacterium avium. Put plainly: Antimycobacterial activity against Mycobacterium avium JATA51-01 infected C57BL/6J mouse assessed as spleen bacterial count at 200 mg/kg/day dosed through gavage route administered for 28 days post bacterial challenge measured 2 days after last dose. Put shortly: as §3
In test [25] the test system is Mycobacterium avium complex sp. Put plainly: Antimycobacterial activity against Mycobacterium avium complex N016 infected C57BL/6J mouse assessed as lung bacterial count at 200 mg/kg/day dosed through gavage route administered for 28 days post bacterial challenge measured 2 days after last dose. Put shortly: as §1
Test [26] has the same test system. Put plainly: Antimycobacterial activity against Mycobacterium avium complex N084 infected C57BL/6J mouse assessed as liver bacterial count at 200 mg/kg/day dosed through gavage route administered for 28 days post bacterial challenge measured 2 days after last dose. The method in brief: as §1
Test [27] shares this test system. The test can be described thus: Antimycobacterial activity against Mycobacterium avium complex N018 infected C57BL/6J mouse assessed as spleen bacterial count at 200 mg/kg/day dosed through gavage route administered for 28 days post bacterial challenge measured 2 days after last dose. Put shortly:
as §1

The test system is the same in test [28]. The test can be described thus: Antimycobacterial activity against Mycobacterium avium complex N016 infected C57BL/6J mouse assessed as liver bacterial count at 200 mg/kg/day dosed through gavage route administered for 28 days post bacterial challenge measured 2 days after last dose. The method in brief:
as §1

For test [29] the test system is unchanged. Put plainly: Antimycobacterial activity against Mycobacterium avium complex N018 infected C57BL/6J mouse assessed as lung bacterial count at 200 mg/kg/day dosed through gavage route administered for 28 days post bacterial challenge measured 2 days after last dose. Put shortly:
as §1

Test [30] shares this test system. Put plainly: Antimycobacterial activity against Mycobacterium avium complex N018 infected C57BL/6J mouse assessed as liver bacterial count at 200 mg/kg/day dosed through gavage route administered for 28 days post bacterial challenge measured 2 days after last dose. Put shortly:
as §1

The subject of test [31] is Mycobacterium intracellulare. Put plainly: Antimycobacterial activity against Mycobacterium intracellular JATA52-01 infected C57BL/6J mouse assessed as lung bacterial count at 200 mg/kg/day dosed through gavage route administered for 28 days post bacterial challenge measured 2 days after last dose. The method in brief: as §1
The test system of test [32] is Mycobacterium avium complex sp. The test can be described thus: Antimycobacterial activity against Mycobacterium avium complex N084 infected C57BL/6J mouse assessed as spleen bacterial count at 200 mg/kg/day dosed through gavage route administered for 28 days post bacterial challenge measured 2 days after last dose. The method in brief: as §1
The test system of test [33] is Mycobacterium intracellulare. Put plainly: Antimycobacterial activity against Mycobacterium intracellular JATA52-01 infected C57BL/6J mouse assessed as spleen bacterial count at 200 mg/kg/day dosed through gavage route administered for 28 days post bacterial challenge measured 2 days after last dose. The method in brief:
as §1

Test [34] deals with Mycobacterium avium complex sp. The test can be described thus: Antimycobacterial activity against Mycobacterium avium complex N084 infected C57BL/6J mouse assessed as lung bacterial count at 200 mg/kg/day dosed through gavage route administered for 28 days post bacterial challenge measured 2 days after last dose. The method in brief: as §1
For test [35], the system named is Mycobacterium avium. The test can be described thus: Antimycobacterial activity against Mycobacterium avium JATA51-01 after 14 days by broth microdilution method. The following applies: JATA51-01, 336 h. Put shortly:
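Broth microdilution in 7H9 (10% OADC, 0.05% Tween 80, 0.2% glycerol); twofold drug dilutions, final 0.125–128 μg/ml; inoculum 1.0 × 10^5 CFU/well from 7-day 37°C subculture of 21-day 7H10 colonies; 14 days at 37°C; MIC = lowest concentration with complete growth inhibition; triplicate.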

For test [36], the system named is Mycobacterium avium. The test can be described thus: Antimycobacterial activity against Mycobacterium avium JATA51-01 infected C57BL/6J mouse assessed as liver bacterial count at 200 mg/kg/day dosed through gavage route administered for 28 days post bacterial challenge measured 2 days after last dose. Put shortly: as §3

Turning to `COc1c(N2C[C@@H]3CCCN[C@@H]3C2)c(F)cc2c(=O)c(C(=O)O)cn(C3CC3)c12` [MOXIFLOXACIN], the log10cfu in [1] is listed as 6.53; in [4], 6.6; in the test with Mycobacterium avium [5] it was 9.18; in the test on Mycobacterium avium [6], 9.68; in test [7], 7.09; in test [10] it was 4.83. Moreover, the log10cfu in test [11] came out at 7.39; in [12] it was 4.15; in test [13] it was 6.6; in test [14], 7.78; in test [15], 4.76; in test [16] it was 7.9. The results for the log10cfu (in the test on Mycobacterium avium [17]; in test [18]; in test [20]) were 8.83, 5.79 and 5.35, respectively. The MIC in [2], in [3], in test [8] and in [19] was 0.5 µg/mL (≈ 1.25 µM) in each case. In addition, in [9], the MIC90 (as a rule, an inhibitory concentration at the 90% level, which refers to growth in some studies and to a panel of isolates in others) is 2 µg/mL (≈ 4.98 µM).

In the case of `C[C@H]1COc2c(N3CCN(C)CC3)c(F)cc3c(=O)c(C(=O)O)cn1c23.C[C@H]1COc2c(N3CCN(C)CC3)c(F)cc3c(=O)c(C(=O)O)cn1c23.O` [LEVOFLOXACIN], the MIC – broadly, the lowest concentration that inhibits growth of the organism – in [2] was found to be 4 µg/mL; in [3], 4 µg/mL; in test [8], 2 µg/mL; against Mycobacterium avium [35], 4 µg/mL; in [19], 8 µg/mL. For the same compound, the log10cfu is 5.16 in test [21]; 9.01 in the test with Mycobacterium avium [22]; 6.72 in test [23]; 9.38 in the test on Mycobacterium avium [24]; 5.48 in test [25]; 7.77 in [26]. For the same compound, the log10cfu in test [27] is on record as 6.82; in [28], 6.52; in test [29], 6.01; in test [30], 7.4; in [31], 5.47; in [32] it was 7.58. The values for the log10cfu (in [33]; in [34]; with Mycobacterium avium [36]) were 4.48, 7.82 and 9.92, respectively. This compound also gave an MIC90 in [9] of 16 µg/mL.
